The chains are these.
B1: Osa-1-4 twister ribozyme (parent)
chain: CCGCCUAACACUGCCAAUGCCGGUCCCAAGCCCGGAUAAAAGUGGAGGGGGCGG

In the data set the parent is B1. The data set is described as follows: self-cleavage, relative activity (ratio to wild type); higher = more cleavage; co-transcriptional. Put shortly: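 A DNA template encoding a 54-nucleotide twister ribozyme from Oryza sativa was made so that each of the 48 positions downstream of the cleavage site carried 97 % wild-type base and 1 % of each other base. Transcription in vitro ran for 2 h at 37 °C, during which the ribozyme could cleave itself. Reverse transcription used a template-switching oligonucleotide, and the products were PCR-amplified and deep-sequenced. Each read was scored as cleaved or uncleaved by whether upstream sequence was present, and relative activity is the fraction cleaved normalised to wild type.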
Consider CCGCCUAACACUGCCAAGGCCGGUCCCAAGCCCGGAUAAAGGUGGAGGGGGCGG [A41G U18G], for which the self-cleavage amounted to 0.83. With CCGCCUAACACUGCCAACGCCGGUCCCAAGCCCGGAUAAAGGUGGAGGGGGCGG [A41G U18C], the self-cleavage was 0.74. Turning to CCGCCUAACACUGCCAAUGCCGGUCUCAAGCCCGGAUAAAUGUGGAGGGGGCGG [A41U C26U], the self-cleavage was 0.93.

In the case of CCGCCUAACACUGCCAAUGCCGGUCACAAGCCCGGAUAAAUGUGGAGGGGGCGG [A41U C26A], the self-cleavage was 0.06. For the variant CCGCCUAACACUGCCAAUGCCGGUCGCAAGCCCGGAUAAAUGUGGAGGGGGCGG [A41U C26G], the self-cleavage was found to be 0.11. Regarding CCGCCUAACACUGUCAAUGCCGGUCCCAAGCCCGGAUAAAUGUGGAGGGGGCGG [A41U C14U], the self-cleavage amounted to 0.7. As for CCGCCUAACACUGGCAAUGCCGGUCCCAAGCCCGGAUAAAUGUGGAGGGGGCGG [A41U C14G], the self-cleavage amounted to 0.3. With CCGCCUAACACUGACAAUGCCGGUCCCAAGCCCGGAUAAAUGUGGAGGGGGCGG [A41U C14A], the self-cleavage is 0.13.

Take CCGCCUAACACUGCCAAUGCUGGUCCCAAGCCCGGAUAAAUGUGGAGGGGGCGG [A41U C21U]: the self-cleavage turned out to be 1. Turning to CCGCCUAACACUGCCAAUGCAGGUCCCAAGCCCGGAUAAAUGUGGAGGGGGCGG [A41U C21A], the self-cleavage was determined as 0.87. The same measure for CCGCCUAACACUGCCAAUGCGGGUCCCAAGCCCGGAUAAAUGUGGAGGGGGCGG [A41U C21G]: 0.1; for CCGCCUAACACUGCCAAUGCCGGUCCCAAGCCCGGAUAAAUGUGGGGGGGGCGG [A41U A46G]: 0.07. Consider CCGCCUAACACUGCCAAUGCCGGUCCCAAGCCCGGAUAAAUGUGGCGGGGGCGG [A41U A46C], for which the self-cleavage is 0.06. Consider CCGCCUAACACUGCCAAUGCCGGUCCCAAGCCCGGAUAAAUGUGGUGGGGGCGG [A41U A46U], for which the self-cleavage amounted to 0.09. As for CCGCCUAACACUGCCAAUGCCGGUCCCAAGACCGGAUAAAUGUGGAGGGGGCGG [A41U C31A], the self-cleavage worked out at 0.04. The same measure for CCGCCUAACACUGCCAAUGCCGGUCCAAAGCCCGGAUAAAUGUGGAGGGGGCGG [A41U C27A]: 0.18; for CCGCCUAACACUGCCAAUGCCGGUCCUAAGCCCGGAUAAAUGUGGAGGGGGCGG [A41U C27U]: 0.16; for CCGCCUAACACUGCCAAUGCCGGUCCGAAGCCCGGAUAAAUGUGGAGGGGGCGG [A41U C27G]: 0.08. Consider CCGCCUAACACUGCGAAUGCCGGUCCCAAGCCCGGAUAAAUGUGGAGGGGGCGG [A41U C15G], for which the self-cleavage amounted to 0.64. The same measure for CCGCCUAACACUGCAAAUGCCGGUCCCAAGCCCGGAUAAAUGUGGAGGGGGCGG [A41U C15A]: 0.26; for CCGCCUAACACUGCUAAUGCCGGUCCCAAGCCCGGAUAAAUGUGGAGGGGGCGG [A41U C15U]: 0.56. CCGCCUAACACUGCCAAUGCCGGUCCCAAGCCCGGAUAAAUGUGGAGGGGGCGG [A41U]: the self-cleavage came to 1.02. The same measure for CCGCCUAACACUGCCAAUGCCGGUCCCAAGCCCGGACAAAGGUGGAGGGGGCGG [A41G U37C]: 0.59; for CCGCCUAACACUGCCAAUGCCGGUCCCAAGCCCGGAGAAAGGUGGAGGGGGCGG [A41G U37G]: 0.87. As for CCGCCUAACACUGCCAAUGCCGGUCCCAAGCCCGGAAAAAGGUGGAGGGGGCGG [A41G U37A], the self-cleavage was found to be 0.86. As for CCGCCUACCACUGCCAAUGCCGGUCCCAAGCCCGGAUAAAUGUGGAGGGGGCGG [A41U A8C], the self-cleavage amounted to 0.07. As for CCGCCUAGCACUGCCAAUGCCGGUCCCAAGCCCGGAUAAAUGUGGAGGGGGCGG [A41U A8G], the self-cleavage was determined as 0.41. Regarding CCGCCUAUCACUGCCAAUGCCGGUCCCAAGCCCGGAUAAAUGUGGAGGGGGCGG [A41U A8U], the self-cleavage is 0.25. The same measure for CCGCCUAACACUGCCAAUGGCGGUCCCAAGCCCGGAUAAAUGUGGAGGGGGCGG [A41U C20G]: 0.19. CCGCCUAACACUGCCAAUGUCGGUCCCAAGCCCGGAUAAAUGUGGAGGGGGCGG [A41U C20U]: the self-cleavage stood at 0.95. The same measure for CCGCCUAACACUGCCAAUGACGGUCCCAAGCCCGGAUAAAUGUGGAGGGGGCGG [A41U C20A]: 0.85; for CCGCCUAACACUGCCAAUGCCGGUCCCAAGCCCGGAUAAAGGCGGAGGGGGCGG [A41G U43C]: 0.13; for CCGCCUAACACUGCCAAUGCCGGUCCCAAGCCCGGAUAAAGGAGGAGGGGGCGG [A41G U43A]: 0.21.

As for CCGCCUAACACUGCCAAUGCCGGUCCCAAGCCCGGAUAAAGGGGGAGGGGGCGG [A41G U43G], the self-cleavage turned out to be 0.16. As to CCGCCUAAUACUGCCAAUGCCGGUCCCAAGCCCGGAUAAAUGUGGAGGGGGCGG [A41U C9U], the self-cleavage came to 0.78. In the case of CCGCCUAAGACUGCCAAUGCCGGUCCCAAGCCCGGAUAAAUGUGGAGGGGGCGG [A41U C9G], the self-cleavage was found to be 0.79.

For CCGCCUAAAACUGCCAAUGCCGGUCCCAAGCCCGGAUAAAUGUGGAGGGGGCGG [A41U C9A], the self-cleavage worked out at 0.42. CCGCCUAACACUGCCAAUGCCGGUACCAAGCCCGGAUAAAUGUGGAGGGGGCGG [A41U C25A]: the self-cleavage was 0.1.

On to CCGCCUAACACUGCCAAUGCCGGUGCCAAGCCCGGAUAAAUGUGGAGGGGGCGG [A41U C25G], for which the self-cleavage was determined as 0.11.

With CCGCCUAACACUGCCAAUGCCGGUUCCAAGCCCGGAUAAAUGUGGAGGGGGCGG [A41U C25U], the self-cleavage was 0.91. As to CCGCCUGACACUGCCAAUGCCGGUCCCAAGCCCGGAUAAAUGUGGAGGGGGCGG [A41U A7G], the self-cleavage stood at 0.31. Turning to CCGCCUCACACUGCCAAUGCCGGUCCCAAGCCCGGAUAAAUGUGGAGGGGGCGG [A41U A7C], the self-cleavage came out at 0.03. Regarding CCGCCUUACACUGCCAAUGCCGGUCCCAAGCCCGGAUAAAUGUGGAGGGGGCGG [A41U A7U], the self-cleavage worked out at 0.11. For the variant CCGCCUAACAUUGCCAAUGCCGGUCCCAAGCCCGGAUAAAUGUGGAGGGGGCGG [A41U C11U], the self-cleavage is 0.9. Regarding CCGCCUAACAAUGCCAAUGCCGGUCCCAAGCCCGGAUAAAUGUGGAGGGGGCGG [A41U C11A], the self-cleavage was found to be 0.79. With CCGCCUAACAGUGCCAAUGCCGGUCCCAAGCCCGGAUAAAUGUGGAGGGGGCGG [A41U C11G], the self-cleavage turned out to be 0.45. Take CCGCCUAACACUGCCAAUGCCGGGCCCAAGCCCGGAUAAAGGUGGAGGGGGCGG [A41G U24G]: the self-cleavage was 0.04. With CCGCCUAACACUGCCAAUGCCGGACCCAAGCCCGGAUAAAGGUGGAGGGGGCGG [A41G U24A], the self-cleavage came out at 0.07. Regarding CCGCCUAACACUGCCAAUGCCGGCCCCAAGCCCGGAUAAAGGUGGAGGGGGCGG [A41G U24C], the self-cleavage turned out to be 0.07.
